Rows were chosen to be rich in hits. Some 3.5% of all compounds tested hit in one or more screens of this group.
MrgX1 PAM: human MrgX1 positive allosteric modulation, primary screen | Q96LB2 | MrgX1-HEK293, Fluo-4 calcium flux, FDSS; active compounds read high | B-score at 10 µM | 310,000 compounds, 0.63% hits | AID 588675;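 active = plate-corrected calcium response at least 3 library SD above typical, normal starting fluorescence, not activating the receptor alone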;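 also: compound read alongside a low EC10 to EC30 dose of BAM8-22 agonist; peak minus trough fluorescence over baseline measured at the second addition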
Target sequence (Q96LB2 whole entry, looked up): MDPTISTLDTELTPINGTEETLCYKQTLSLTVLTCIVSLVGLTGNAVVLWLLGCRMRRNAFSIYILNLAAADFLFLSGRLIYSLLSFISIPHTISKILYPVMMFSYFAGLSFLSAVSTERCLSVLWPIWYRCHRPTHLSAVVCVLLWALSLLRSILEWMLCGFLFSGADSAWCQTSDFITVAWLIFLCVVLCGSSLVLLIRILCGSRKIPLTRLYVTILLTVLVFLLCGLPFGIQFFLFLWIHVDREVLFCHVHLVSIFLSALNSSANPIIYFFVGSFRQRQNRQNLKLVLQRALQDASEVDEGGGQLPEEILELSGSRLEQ
MrgX1 agonist: activates human MrgX1 receptor signaling | Q96LB2 | MrgX1-HEK293 cells, Fluo-4 calcium fluorescence, agonist mode; active compounds read high | B-score at 10 µM | 310,000 compounds, 0.44% hits;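 active = calcium response B-score plate-corrected fluorescence ratio at least 3 library SD, with starting fluorescence B-score inside 5 SD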
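Assay system: stable human MrgX1 HEK293 cell line. Quantity: 15,000 cells per well. Schedule: cells plated overnight, dye loaded 0.5 h 37 °C, 0.5 h room temperature. Detection: Fluo-4 NW calcium-flux fluorescence, kinetic read. Read-out basis: peak-minus-minimum fluorescence over baseline, converted to B scores. Control set: positive and negative control wells on each plate.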
MrgX1 antag: blocks BAM8-22 activation of human MrgX1 receptor. Q96LB2. MRGX1-HEK293 calcium flux, Fluo-4, BAM8-22 antagonism; active compounds read low. B-score at 10 µM. 310,000 compounds, 1.3% hits;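 active = calcium-response B-score plate-corrected more than 3 library SD below zero, starting fluorescence within 5 deviations, no agonist response on first addition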;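 also: peak minus trough fluorescence over baseline after final BAM8-22 challenge near maximal dose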
RGS4 inh: human RGS4 inhibition; P49798; HEK293 M3R/RGS4 inducible, Fluo-4 calcium flux; active compounds read high; triggered by carbachol at its EC20; B-score at 10 µM; 310,000 compounds, 0.45% hits;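 active = B-score, a plate-corrected calcium signal, over three deviations above library mean, with baseline fluorescence within five deviations of library mean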;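 also: RGS4 expression induced by doxycycline in cells with stable M3 receptor; B-score is computed from the integrated fluorescence ratio over baseline after carbachol; higher B-score means a larger calcium signal and so more RGS4 inhibition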
Target sequence (P49798 whole entry, looked up): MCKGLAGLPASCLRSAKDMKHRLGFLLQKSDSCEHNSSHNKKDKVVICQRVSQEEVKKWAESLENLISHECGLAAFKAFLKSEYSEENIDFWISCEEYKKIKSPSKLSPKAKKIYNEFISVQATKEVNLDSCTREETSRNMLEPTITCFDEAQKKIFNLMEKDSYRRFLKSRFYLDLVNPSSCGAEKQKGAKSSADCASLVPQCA
RGS4 pot: RGS4 potentiation or activation; HEK293 M3R/inducible RGS4, carbachol calcium flux Fluo4; active compounds read low; B-score at 10 µM; 310,000 compounds, 0.92% hits; AID 463111;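 active = B-score of the integrated calcium signal more than 4 SD below the library mean, with starting fluorescence not abnormally high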;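 also: negative B-score means reduced calcium response which marks RGS4 activation or potentiation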
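Material: Inducible-RGS4 HEK293 cells carrying M3 receptor; also added: carbachol at ECmax as muscarinic agonist stimulus; incubation: compound preincubation 20 min at room temperature before agonist; signal: Fluo4-AM (2 µM) calcium-flux fluorescence, kinetic read; measure: integrated calcium ratio converted to B score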
RGS4 act valid: RGS4 activation, validation assay | AID 602282 | inhibition, % at 10 µM | shares compounds with RGS4 pot | HEK293 M3R/RGS4 inducible, carbachol calcium flux Fluo4 | 1,100 compounds, 89% hits;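 active = inhibition above 3 SD of the buffer control wells, cut at about 41% in these data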;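 also: signal is the integrated peak-minus-minimum Fluo4 fluorescence over baseline ratio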
M3R Ca counter: RGS4 activator counter-screen hit in non-induced cells. 1,100 compounds, 82% hits. HEK293 M3R non-induced RGS4, Fluo4 calcium flux; after carbachol challenge at its EC90. inhibition, % at 10 µM. shares compounds with RGS4 pot;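 active = inhibition exceeding 3 SD of buffer-only control wells, cut at about 26% in these data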;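 also: percent drop in integrated peak-minus-baseline over baseline Fluo4 ratio after carbachol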
Active calls of the source: *.

CNc1ccc(C(O)(C(F)(F)F)C(F)(F)F)cc1C(O)(C(F)(F)F)C(F)(F)F was read as MrgX1 PAM inactive, MrgX1 agonist inactive, MrgX1 antag inactive, RGS4 inh inactive, RGS4 pot -8.2*, RGS4 act valid 90* and M3R Ca counter 69*.
Screening CC(C)(c1ccccc1)c1ccc(OCCn2cnc3ccccc3c2=O)cc1 returned MrgX1 PAM inactive, MrgX1 agonist inactive, MrgX1 antag inactive, RGS4 inh inactive, RGS4 pot -8.8*, RGS4 act valid 90* and M3R Ca counter 58*.
For CN(CCC1CCOCC1)C(=O)CC1C(=O)NCCN1Cc1c(F)cccc1Cl (configuration not stated) the results were MrgX1 PAM inactive, MrgX1 agonist inactive, MrgX1 antag inactive, RGS4 inh inactive and RGS4 pot inactive.
Screening O=C(NC1CCN(Cc2ccccc2)CC1)C1COc2ccccc2O1 (configuration not stated) returned MrgX1 PAM inactive, MrgX1 agonist inactive, MrgX1 antag inactive, RGS4 inh inactive, RGS4 pot -8.5*, RGS4 act valid 92* and M3R Ca counter 87*.
`Cc1ccc(S(=O)(=O)n2nccc2-c2c(-c3ccc(Cl)cc3)noc2C)cc1` gave MrgX1 PAM inactive, MrgX1 agonist inactive, MrgX1 antag inactive, RGS4 inh inactive and RGS4 pot inactive.
COC(=O)CN1C(=O)CC(C)(C)Sc2ccccc21 was read as MrgX1 PAM inactive, MrgX1 agonist inactive, MrgX1 antag inactive, RGS4 inh inactive and RGS4 pot inactive.
Cc1ccc(C)c(N2CCN(C(=O)Cn3c(=O)oc4cc(S(=O)(=O)N5CCCC5)ccc43)CC2)c1 was read as MrgX1 PAM inactive, MrgX1 agonist inactive, MrgX1 antag inactive, RGS4 inh inactive and RGS4 pot inactive.
For CCOC(=O)c1c(-c2ccccc2)csc1NC(=O)c1nn(CC)cc1Br the results were MrgX1 PAM inactive, MrgX1 agonist inactive, MrgX1 antag inactive, RGS4 inh inactive, RGS4 pot -7.6*, RGS4 act valid 80* and M3R Ca counter 0.
Screening CC(=O)Nc1cccc(C(=O)OC2CCOC2=O)c1 (configuration not stated) returned MrgX1 PAM inactive, MrgX1 agonist inactive, MrgX1 antag inactive, RGS4 inh inactive and RGS4 pot inactive.
Screening CSc1ccc(S(=O)(=O)N2CCN(Cc3ccc4c(c3)OCO4)CC2)cc1 returned MrgX1 PAM inactive, MrgX1 agonist inactive, MrgX1 antag inactive, RGS4 inh inactive, RGS4 pot -9.9*, RGS4 act valid 92* and M3R Ca counter 91*.
CCN(CC)CCNC(C(=O)Nc1cccc(C(C)=O)c1)c1ccccc1 (configuration not stated) was read as MrgX1 PAM inactive, MrgX1 agonist inactive, MrgX1 antag -5*, RGS4 inh inactive, RGS4 pot -13*, RGS4 act valid 90* and M3R Ca counter 45*.
Screening O=C(Nc1ccc(-c2cccc(F)c2)cc1)C1CCCN(Cc2ccccn2)C1 (configuration not stated) returned MrgX1 PAM inactive, MrgX1 agonist inactive, MrgX1 antag inactive, RGS4 inh inactive, RGS4 pot -8.1*, RGS4 act valid 50* and M3R Ca counter 29*.
`CN(CC(=O)Nc1ccccc1Sc1ccccc1)C1CCCCC1` gave MrgX1 PAM inactive, MrgX1 agonist inactive, MrgX1 antag inactive, RGS4 inh inactive, RGS4 pot -8.2*, RGS4 act valid 94* and M3R Ca counter 89*.
`O=C(Nc1ccc(N2CCN(c3ncccc3C(F)(F)F)CC2)nc1)c1cccs1` gave MrgX1 PAM inactive, MrgX1 agonist inactive, MrgX1 antag inactive, RGS4 inh inactive, RGS4 pot -7.8*, RGS4 act valid 92* and M3R Ca counter 96*.
`Cc1cc(NC(=O)CSc2cn(CCNC(=O)c3ccc(F)cc3)c3ccccc23)no1` gave MrgX1 PAM inactive, MrgX1 agonist inactive, MrgX1 antag inactive, RGS4 inh inactive, RGS4 pot -7.7*, RGS4 act valid 69* and M3R Ca counter 33*.
`CC(/C=N/NC(=O)Cc1cccs1)=C\c1ccccc1` gave MrgX1 PAM inactive, MrgX1 agonist inactive, MrgX1 antag inactive, RGS4 inh inactive and RGS4 pot inactive.
`c1ccc(Oc2cccc(OCCCCN3CCCC3)c2)cc1` gave MrgX1 PAM inactive, MrgX1 agonist inactive, MrgX1 antag inactive, RGS4 inh inactive, RGS4 pot -11*, RGS4 act valid 94* and M3R Ca counter 88*.
`OCCC1CN(Cc2ccc(-c3ccco3)cc2)CCN1Cc1ccsc1` (configuration not stated) gave MrgX1 PAM inactive, MrgX1 agonist inactive, MrgX1 antag inactive, RGS4 inh inactive, RGS4 pot -7.7*, RGS4 act valid 74* and M3R Ca counter 84*.
`Cc1ccc(NC(=O)C2CC(O)CN2C(=O)OCc2ccccc2)cc1C` (configuration not stated) gave RGS4 inh inactive and RGS4 pot inactive.
`O=C(NNC(=O)C1CCCCC1)c1cnccn1` gave MrgX1 PAM inactive, MrgX1 agonist inactive, MrgX1 antag inactive, RGS4 inh inactive and RGS4 pot inactive.
Fc1cccc(Cc2noc(CN3CCN(C4CCc5ccccc5C4)CC3)n2)c1 (configuration not stated) was read as MrgX1 PAM inactive, MrgX1 agonist inactive, MrgX1 antag inactive, RGS4 inh inactive, RGS4 pot -7.7*, RGS4 act valid 92* and M3R Ca counter 89*.
Cc1cc(C(=O)OCc2nnc(-c3ccccc3)o2)c(C)n1-c1ccccc1 was read as MrgX1 PAM inactive, MrgX1 agonist inactive, MrgX1 antag inactive, RGS4 inh inactive, RGS4 pot -8.9*, RGS4 act valid 94* and M3R Ca counter 85*.
COc1ccc(-c2noc(CN3CCCCC3c3nccn3C)n2)cc1 (configuration not stated) was read as MrgX1 PAM inactive, MrgX1 agonist inactive, MrgX1 antag inactive, RGS4 inh inactive, RGS4 pot -7.6*, RGS4 act valid 66* and M3R Ca counter 84*.
COC(=O)c1ccc(CN2CCC(CO)(Cc3ccccc3Cl)CC2)cc1 was read as MrgX1 PAM inactive, MrgX1 agonist inactive, MrgX1 antag inactive, RGS4 inh inactive, RGS4 pot -7.8*, RGS4 act valid 92* and M3R Ca counter 60*.
For COc1ccc(C(=O)NC2CCCc3c2cnn3-c2cc(F)cc(F)c2)c(OC)c1OC (configuration not stated) the results were MrgX1 PAM inactive, MrgX1 agonist inactive, MrgX1 antag inactive, RGS4 inh inactive and RGS4 pot inactive.

Source: PubChem
